The results in this text go back to PubChem BioAssay AID485348 (The Scripps Research Institute Molecular Screening Center, 2010).

Calls of active or inactive are those of the source.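 The calls were made as follows: active = inhibition above 25%, the campaign hit cutoff; inactive = the rest.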

Nuclear receptor subfamily 5 group A member 2 (Homo sapiens), sequence (O00482 whole entry, looked up): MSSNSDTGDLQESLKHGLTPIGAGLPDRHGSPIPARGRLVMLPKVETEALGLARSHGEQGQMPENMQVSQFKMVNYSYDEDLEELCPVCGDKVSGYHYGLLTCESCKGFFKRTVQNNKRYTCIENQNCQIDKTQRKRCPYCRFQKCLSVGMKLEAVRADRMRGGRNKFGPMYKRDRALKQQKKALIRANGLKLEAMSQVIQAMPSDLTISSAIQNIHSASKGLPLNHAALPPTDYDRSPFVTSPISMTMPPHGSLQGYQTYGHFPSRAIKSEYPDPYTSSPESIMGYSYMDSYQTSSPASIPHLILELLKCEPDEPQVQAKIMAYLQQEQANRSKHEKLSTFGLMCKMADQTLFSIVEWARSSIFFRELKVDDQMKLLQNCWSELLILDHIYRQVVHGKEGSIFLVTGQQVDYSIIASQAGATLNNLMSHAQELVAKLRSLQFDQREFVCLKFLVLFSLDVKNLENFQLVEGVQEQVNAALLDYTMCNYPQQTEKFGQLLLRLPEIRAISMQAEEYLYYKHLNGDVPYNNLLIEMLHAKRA

This assay has as its target Nuclear receptor subfamily 5 group A member 2 (Homo sapiens) (UniProt O00482). Nature of the assay: LRH-1 reporter luminescence decrease – cell-based, 3X%INH, LRH-1 inverse agonist project (AID 485348). Conditions: HEK293T LRH-1 Cyp19-luciferase reporter, 20 h, at 5 µM, stronger effect = higher value. A digest of the protocol: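 Assay system – HEK293T with full-length LRH-1 plus Cyp19 luciferase reporter · Times – 20 h compound exposure after 4 h rest · Measured by – luminescence · Benchmarks – DMSO vehicle wells · Repeats – triplicate wells per compound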
For `N#CCn1c(N2CCN(c3cccc(C(F)(F)F)c3)CC2)cc(=O)n(C2CCCCC2)c1=O`, the inhibition is 2% (inactive).

Regarding `O=c1cc(N2CCN(c3cc(C(F)(F)F)ccn3)CC2)[nH]c(=O)n1C1CCCCC1`, the inhibition was 20.3% (inactive).

Consider `O=c1cc(N2CCN(c3ncccc3Cl)CC2)[nH]c(=O)n1C1CCCCC1`, for which the inhibition was 17.7% (inactive).

Regarding `CCN1CCN(c2cc(=O)n(C3CCCCC3)c(=O)[nH]2)CC1`, the inhibition is 5.3% (inactive).

As to `O=c1cc(N2CCN(c3ccnc4cc(Cl)ccc34)CC2)[nH]c(=O)n1C1CCCCC1`, the inhibition was 34.7%.

Regarding `O=c1cc(N2CCN(c3cc(Cl)cc(Cl)c3)CC2)[nH]c(=O)n1C1CCCCC1`, the inhibition is 20% (inactive).

As for `C=CCn1c(N2CCN(c3cccc(C(F)(F)F)c3)CC2)cc(=O)n(C2CCCCC2)c1=O`, the inhibition is 29.7%.

Turning to `Cc1ccc(C)n1CCN1CCN(c2cc(=O)n(C3CCCCC3)c(=O)[nH]2)CC1`, the inhibition is 32.3%.

Take `O=c1cc(N2CCN(c3cccc(F)c3)CC2)[nH]c(=O)n1C1CCCCC1`: the inhibition is 36.7%.

As for `O=c1cc(N2CCOCC2)[nH]c(=O)n1C1CCCCC1`, the inhibition is 5.3% (inactive).

Take `C=CCN1CCN(c2cc(=O)n(C3CCCCC3)c(=O)[nH]2)CC1`: the inhibition was -30% (inactive).

As for `CCn1c(=O)cc(N2CCN(C(=O)c3ccco3)CC2)[nH]c1=O`, the inhibition is 3.3% (inactive).

As to `O=c1cc(N2CCN(c3ccc(F)cc3)CC2)[nH]c(=O)n1C1CCCCC1`, the inhibition is 1.3% (inactive).

Turning to `O=c1cc(N2CCN(CCN3CCOCC3)CC2)[nH]c(=O)n1C1CCCCC1`, the inhibition is 13.3% (inactive).

With `O=c1cc(N2CCN(c3cccc(C(F)(F)F)n3)CC2)[nH]c(=O)n1C1CCCCC1`, the inhibition was 3.3% (inactive).

On to `O=c1cc(N2CCN(c3ncccc3C(F)(F)F)CC2)[nH]c(=O)n1C1CCCCC1`, for which the inhibition is 11.3% (inactive).

Turning to `O=c1cc(N2CCN(Cc3ccc4c(c3)OCO4)CC2)[nH]c(=O)n1C1CCCCC1`, the inhibition was 16.7% (inactive).

As for `O=c1cc(N2CCN(c3ccccc3C(F)(F)F)CC2)[nH]c(=O)n1C1CCCCC1`, the inhibition is 16% (inactive).

Take `O=c1cc(N2CCN(c3ccc(F)cc3F)CC2)[nH]c(=O)n1C1CCCCC1`: the inhibition is 3.3% (inactive).

With `CCn1c(=O)cc(N2CCN(c3ccc(F)cc3)CC2)[nH]c1=O`, the inhibition is 2.3% (inactive).

As for `CC1CCN(c2cc(=O)n(C3CCCCC3)c(=O)[nH]2)CC1`, the inhibition is 10% (inactive).

Consider `O=c1cc(N2CCCCC2)[nH]c(=O)n1C1CCCCC1`, for which the inhibition is 20.3% (inactive).

For the molecule `Cn1c(=O)cc(N2CCN(c3cccc(Cl)c3)CC2)[nH]c1=O`, the inhibition is 40.7%.

Regarding `O=c1cc(N2CCN(c3cccc(Cl)c3Cl)CC2)[nH]c(=O)n1C1CCCCC1`, the inhibition was 42%.

In the case of `CC1CCN(c2cc(=O)n(Cc3ccc(F)cc3)c(=O)[nH]2)CC1`, the inhibition was 5.7% (inactive).

With `CCn1c(=O)cc(N2CCN(c3cccc(Cl)c3)CC2)[nH]c1=O`, the inhibition was 45%.

As to `O=c1cc(N2CCN(c3nc(-c4ccccc4)ns3)CC2)[nH]c(=O)n1C1CCCCC1`, the inhibition was 42%.

Take `O=c1cc(N2CCN(c3cccc(C(F)(F)F)c3)CC2)[nH]c(=O)n1-c1ccccc1`: the inhibition was 17.7% (inactive).

In the case of `C=CCn1c(=O)cc(N2CCN(c3cccc(C(F)(F)F)c3)CC2)[nH]c1=O`, the inhibition is 36.7%.

As to `O=c1cc(N2CCN(c3cccc(C(F)(F)F)c3)CC2)[nH]c(=O)n1C1CCCCC1`, the inhibition is 45.7%.

Turning to `COC(=O)C1CCN(c2cc(=O)n(C3CCCCC3)c(=O)[nH]2)CC1`, the inhibition was 18% (inactive).

As for `O=c1cc(N2CCN(C(c3ccccc3)c3ccccc3)CC2)[nH]c(=O)n1C1CCCCC1`, the inhibition is 4% (inactive).

Regarding `O=c1cc(N2CCCC2)[nH]c(=O)n1C1CCCCC1`, the inhibition is 8.7% (inactive).

On to `CCOC(=O)N1CCN(c2cc(=O)n(C3CCCCC3)c(=O)[nH]2)CC1`, for which the inhibition was 16% (inactive).

Turning to `O=C(c1ccco1)N1CCN(c2cc(=O)n(C3CCCCC3)c(=O)[nH]2)CC1`, the inhibition was 11% (inactive).

With `O=c1cc(N2CCN(c3ccc(C(F)(F)F)cc3)CC2)[nH]c(=O)n1C1CCCCC1`, the inhibition was 0% (inactive).

Regarding `O=c1cc(N2CCN(c3ccccn3)CC2)[nH]c(=O)n1C1CCCCC1`, the inhibition is 36%.

Turning to `O=c1cc(N2CCN(c3cccc(C(F)(F)F)c3)CC2)n(Cc2ccccc2)c(=O)n1C1CCCCC1`, the inhibition was 21.3% (inactive).

On to `O=c1cc(N2CCN(c3cccc(Cl)c3)CC2)[nH]c(=O)n1C1CCCCC1`, for which the inhibition is 52.3%.

Turning to `O=c1cc(N2CCN(c3ccccc3)CC2)[nH]c(=O)n1Cc1ccc(F)cc1`, the inhibition is 22.7% (inactive).

For the molecule `O=c1cc(N2CCC(Cc3ccccc3)CC2)[nH]c(=O)n1C1CCCCC1`, the inhibition was 2.3% (inactive).

`O=c1cc(N2CCN(c3nccc4occc34)CC2)[nH]c(=O)n1C1CCCCC1`: the inhibition is 2.7% (inactive).

For `Cn1c(=O)cc(N2CCN(c3ccc(F)cc3)CC2)[nH]c1=O`, the inhibition was 14% (inactive).

As for `CCn1c(=O)cc(N2CCN(c3ccccc3)CC2)[nH]c1=O`, the inhibition was 3.7% (inactive).

`O=c1cc(N2CCN(c3cccc(Br)c3)CC2)[nH]c(=O)n1C1CCCCC1`: the inhibition was 17% (inactive).

For the molecule `O=c1cc(N2CCN(C3CCCCC3)CC2)[nH]c(=O)n1C1CCCCC1`, the inhibition is 35.3%.

Regarding `Cc1cc(C)cc(N2CCN(c3cc(=O)n(C4CCCCC4)c(=O)[nH]3)CC2)c1`, the inhibition was 38.3%.

Turning to `CCn1c(=O)cc(N2CCN(Cc3ccccc3)CC2)[nH]c1=O`, the inhibition is 9.7% (inactive).

Turning to `O=C(c1ccccc1)N1CCN(c2cc(=O)n(C3CCCCC3)c(=O)[nH]2)CC1`, the inhibition was 0.3% (inactive).

Take `O=c1cc(N2CCN(c3cccc(Cl)n3)CC2)[nH]c(=O)n1C1CCCCC1`: the inhibition was 45%.

For the molecule `Cc1ccc(Cl)cc1N1CCN(c2cc(=O)n(C3CCCCC3)c(=O)[nH]2)CC1`, the inhibition was 16.3% (inactive).

Regarding `O=c1cc(N2CCN(c3ccccc3)CC2)[nH]c(=O)n1C1CCCCC1`, the inhibition is 32%.

In the case of `CCn1c(=O)cc(N2CCN(c3cccc(C(F)(F)F)c3)CC2)[nH]c1=O`, the inhibition is 39.3%.

With `CC(C)Cn1c(=O)cc(N2CCN(c3cccc(C(F)(F)F)c3)CC2)[nH]c1=O`, the inhibition is 33.3%.

As for `O=c1cc(N2CCN(c3cccc(Cl)c3)CC2)[nH]c(=O)[nH]1`, the inhibition is 0% (inactive).

Turning to `O=c1cc(N2CCN(c3cccc(C(F)(F)F)c3)CC2)[nH]c(=O)n1Cc1ccccc1`, the inhibition is 3% (inactive).

For `COc1ccc(N2CCN(c3cc(=O)n(C4CCCCC4)c(=O)[nH]3)CC2)cc1`, the inhibition was 1.7% (inactive).

As to `O=c1cc(N2CCN(Cc3ccc(Cl)cc3)CC2)[nH]c(=O)n1C1CCCCC1`, the inhibition was 30.3%.

For `O=c1cc(N2CCc3ccccc32)[nH]c(=O)n1C1CCCCC1`, the inhibition is 14.3% (inactive).

Turning to `O=c1cc(N2CCN(c3ccccc3Cl)CC2)[nH]c(=O)n1C1CCCCC1`, the inhibition is 16% (inactive).
